From ChEMBL document CHEMBL2202977, “Optimization and structure-activity relationships of a series of potent inhibitors of methicillin-resistant Staphylococcus aureus (MRSA) pyruvate kinase as novel antimicrobial agents” (Bioorg Med Chem, 2012)
Values after ≈ are worked out from the molar mass of the structure shown.

Assays:
Staphylococcus aureus [1] = test: Antimicrobial activity against Staphylococcus aureus ATCC 29213 after 24 hrs broth microdilution method; type: functional
Method in brief: (§1)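 MIC taken as the minimum concentration giving >98% growth inhibition of the named S. aureus strain (RN4220, ATCC 25923 or ATCC 29213). Values are single determinations or averages of n determinations. Vancomycin was run as control.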

Pyruvate kinase = biological target: T1, Pyruvate kinase (Staphylococcus aureus (strain MRSA252), UniProt Q6GG09); test: Inhibition of methicillin-resistant Staphylococcus aureus 252 pyruvate kinase by LDH assay; parameters: species or system Staphylococcus aureus subsp. aureus MRSA252
T1 sequence (Q6GG09 whole entry): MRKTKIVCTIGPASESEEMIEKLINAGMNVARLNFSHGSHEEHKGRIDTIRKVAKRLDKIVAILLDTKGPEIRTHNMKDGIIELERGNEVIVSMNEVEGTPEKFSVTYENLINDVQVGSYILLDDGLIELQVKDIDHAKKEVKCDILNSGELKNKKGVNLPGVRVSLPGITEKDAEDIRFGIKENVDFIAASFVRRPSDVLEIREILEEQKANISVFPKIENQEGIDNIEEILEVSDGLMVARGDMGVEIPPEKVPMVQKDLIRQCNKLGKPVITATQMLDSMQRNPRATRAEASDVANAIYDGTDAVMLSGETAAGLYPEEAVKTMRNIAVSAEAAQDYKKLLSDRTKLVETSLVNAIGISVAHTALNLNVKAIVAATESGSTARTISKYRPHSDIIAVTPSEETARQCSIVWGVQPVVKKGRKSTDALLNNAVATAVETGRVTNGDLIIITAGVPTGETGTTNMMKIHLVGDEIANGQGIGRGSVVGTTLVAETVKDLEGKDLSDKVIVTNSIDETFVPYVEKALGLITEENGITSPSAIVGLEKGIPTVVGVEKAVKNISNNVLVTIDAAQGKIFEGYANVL
Method in brief: (§2)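 MRSA pyruvate kinase activity was measured by a previously described procedure. IC50 was calculated from triplicate 15-point titrations, or averaged over n such determinations. Where no IC50 was obtained, the value is % inhibition at the highest concentration tested.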

Staphylococcus aureus [2] = test: Antimicrobial activity against Staphylococcus aureus ATCC 25923 after 24 hrs broth microdilution method; type: functional; method in brief: as §1
[3] = biological target: Pyruvate kinase PKLR (Homo sapiens) (UniProt P30613); test: Inhibition of human pyruvate kinase R at 10 uM by LDH assay
Method in brief: (§3)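 Selected compounds were tested against mammalian PK isoforms M1, M2, R and L at the highest concentration, 10 µM. Results are given as percent inhibition.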

[4] = biological target: Pyruvate kinase PKM (Homo sapiens) (UniProt P14618); test: Inhibition of human pyruvate kinase M1 at 10 uM by LDH assay; method in brief: as §3
[5] = biological target: T2, Pyruvate kinase (Staphylococcus aureus (strain MRSA252)) (UniProt Q6GG09); test: Inhibition of methicillin-resistant Staphylococcus aureus 252 pyruvate kinase at 10 uM by LDH assay; conditions: Staphylococcus aureus subsp. aureus MRSA252; method in brief: as §2
T2 sequence (whole entry): T1 sequence (Q6GG09 whole entry)

[6] = biological target: Pyruvate kinase PKM (Homo sapiens) (UniProt P14618); test: Inhibition of human pyruvate kinase M2 at 10 uM by LDH assay; method in brief: as §3
[7] = biological target: T2, Pyruvate kinase (Staphylococcus aureus (strain MRSA252)); test: Inhibition of methicillin-resistant Staphylococcus aureus 252 pyruvate kinase at 1 uM by LDH assay; conditions: Staphylococcus aureus subsp. aureus MRSA252; method in brief: as §2
Staphylococcus aureus [8] = test: Antimicrobial activity against Staphylococcus aureus RN4220 after 24 hrs broth microdilution method; type: functional; method in brief: as §1
[9] = biological target: Pyruvate kinase PKLR (Homo sapiens) (UniProt P30613); test: Inhibition of human pyruvate kinase L at 10 uM by LDH assay; method in brief: as §3

Pyruvate kinase PKM (Homo sapiens), sequence (P14618 2-531 limits assumed): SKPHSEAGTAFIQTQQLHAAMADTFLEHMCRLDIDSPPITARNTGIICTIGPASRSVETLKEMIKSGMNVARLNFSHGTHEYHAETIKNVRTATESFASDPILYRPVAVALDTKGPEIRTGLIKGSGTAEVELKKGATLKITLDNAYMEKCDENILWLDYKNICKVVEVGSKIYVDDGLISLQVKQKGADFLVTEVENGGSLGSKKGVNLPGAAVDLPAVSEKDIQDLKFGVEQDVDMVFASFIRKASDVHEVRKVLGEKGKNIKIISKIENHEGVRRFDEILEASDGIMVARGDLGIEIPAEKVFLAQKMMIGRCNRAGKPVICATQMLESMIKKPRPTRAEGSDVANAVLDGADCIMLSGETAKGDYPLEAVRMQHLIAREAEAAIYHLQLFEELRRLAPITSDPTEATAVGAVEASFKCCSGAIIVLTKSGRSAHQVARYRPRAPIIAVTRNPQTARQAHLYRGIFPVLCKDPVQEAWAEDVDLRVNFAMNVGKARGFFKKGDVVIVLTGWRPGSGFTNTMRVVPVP
Pyruvate kinase PKLR (Homo sapiens), sequence (P30613 whole entry, looked up, canonical isoform): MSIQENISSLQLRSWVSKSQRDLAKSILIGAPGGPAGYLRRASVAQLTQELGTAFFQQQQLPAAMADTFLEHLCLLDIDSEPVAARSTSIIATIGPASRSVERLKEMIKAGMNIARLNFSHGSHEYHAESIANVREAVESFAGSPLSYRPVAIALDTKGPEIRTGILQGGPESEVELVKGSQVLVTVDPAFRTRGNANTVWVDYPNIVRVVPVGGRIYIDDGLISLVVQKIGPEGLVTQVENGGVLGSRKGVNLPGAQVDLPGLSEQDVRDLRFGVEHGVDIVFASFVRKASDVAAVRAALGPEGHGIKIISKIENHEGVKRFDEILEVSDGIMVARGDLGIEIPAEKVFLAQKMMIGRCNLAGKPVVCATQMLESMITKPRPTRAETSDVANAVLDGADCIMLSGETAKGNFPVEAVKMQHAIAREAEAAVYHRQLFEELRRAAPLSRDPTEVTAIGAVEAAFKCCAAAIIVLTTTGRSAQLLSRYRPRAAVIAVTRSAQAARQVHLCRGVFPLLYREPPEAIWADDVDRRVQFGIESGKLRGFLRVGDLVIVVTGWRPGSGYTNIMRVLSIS

With `C/C(=N\NC(=O)c1cc2ccccc2cc1O)c1cc2c(F)c(F)c(F)cc2n1C` as the compound, how does the “MIC>98” value (Staphylococcus aureus [1]) read?
Its value is >64 µg/mL.

What about the IC50 (Pyruvate kinase) of the same compound?
The IC50 was 59 nM.

What does the source list for `CC/C(=N\NC(=O)c1cc(Br)ccc1O)c1cc2cc(Br)ccc2[nH]1`?
MIC>98 (Staphylococcus aureus [1]): 4 µg/mL (≈ 8.6 µM); IC50 (Pyruvate kinase): 49 nM

Which results are given for `C/C(=N\NC(=O)c1cc2ccccc2cc1O)c1cc2ccccc2[nH]1`?
MIC>98 (Staphylococcus aureus [1]): >64 µg/mL; IC50 (Pyruvate kinase): 42 nM

Which results are given for `CC/C(=N\NC(=O)c1cc2ccccc2cc1O)c1cc2c(F)c(F)c(F)cc2n1C`?
MIC>98 (Staphylococcus aureus [1]): 32 µg/mL (≈ 75.2 µM); IC50 (Pyruvate kinase): 52 nM

`C/C(=N\NC(=O)c1cc(Br)ccc1O)c1cc2ccc(Br)cc2[nH]1` was tested. Which IC50 (Pyruvate kinase) did it give?
The IC50 was 24 nM.

What about the “MIC>98” value (Staphylococcus aureus [2]) of the same compound?
Its value is >64 µg/mL.

Which “MIC>98” value (Staphylococcus aureus [1]) does the source give for `CC(=NNC(=O)c1cc(Br)ccc1O)c1cc2c(F)c(F)c(F)cc2n1C` (mixture of isomers) here?
Its value is 2 µg/mL.

What about the IC50 (Pyruvate kinase) of the same compound?
Its IC50 is 55 nM.

How did the inhibition [3] turn out when `CC(=NNC(=O)c1cc(Br)ccc1O)c1cc2ccccc2n1C` (mixture of isomers) was run?
The inhibition was 2.6%.

What about the inhibition [4] of the same compound?
The inhibition was -3.7%.

And the “MIC>98” value (Staphylococcus aureus [1])?
Its value is 7.7 µg/mL.

And the IC50 (Pyruvate kinase)?
The IC50 was 381 nM.

What about the inhibition [5] of the same compound?
The inhibition was 96.3%.

What about the inhibition [6] of the same compound?
Its inhibition is 0.4%.

With `COc1ccc(Br)cc1C(=O)N/N=C/c1cc2ccccc2[nH]1` as the compound, how does the “MIC>98” value (Staphylococcus aureus [1]) read?
The value was >64 µg/mL.

What about the IC50 (Pyruvate kinase) of the same compound?
Its IC50 is 451 nM.

How did the IC50 (Pyruvate kinase) turn out when `C/C(=N\NC(=O)c1cc(Br)ccc1O)c1cc2cc(O)ccc2[nH]1` was run?
The IC50 was 214 nM.

What about the “MIC>98” value (Staphylococcus aureus [2]) of the same compound?
Its value is >64 µg/mL.

`COc1ccc(Br)cc1C(=O)N(C)/N=C(\C)c1cc2ccccc2[nH]1` was tested. Which inhibition [7] did it give?
The inhibition was 33%.

What about the “MIC>98” value (Staphylococcus aureus [2]) of the same compound?
Its value is >80 µg/mL.

For `CCOc1ccc(Br)cc1C(=O)N/N=C(\C)c1cc2ccccc2[nH]1`, which “MIC>98” value (Staphylococcus aureus [1]) is on record?
Its value is >64 µg/mL.

And the IC50 (Pyruvate kinase)?
Its IC50 is 63 nM.

For `C/C(=N\NC(=O)c1cc(Cl)ccc1O)c1cc2ccccc2[nH]1`, which “MIC>98” value (Staphylococcus aureus [8]) is on record?
The value was >64 µg/mL.

And the inhibition [7]?
The inhibition was 36%.

What does the source list for `CCOCOc1ccccc1C(=O)N/N=C(\C)c1cc2cc(Br)ccc2[nH]1`?
MIC>98 (Staphylococcus aureus [1]): >64 µg/mL; IC50 (Pyruvate kinase): 251 nM

How did the “MIC>98” value (Staphylococcus aureus [1]) turn out when `CCC(=NNC(=O)c1cc(Br)ccc1O)c1cc2cc(Br)ccc2n1C` (mixture of isomers) was run?
The value was 2 µg/mL.

And the IC50 (Pyruvate kinase)?
Its IC50 is 168 nM.

Which results are given for `CC/C(=N\NC(=O)c1cc2ccccc2cc1O)c1cc2c(F)c(F)c(F)cc2[nH]1`?
MIC>98 (Staphylococcus aureus [1]): >64 µg/mL; IC50 (Pyruvate kinase): 31 nM

For `COc1ccc(Br)cc1C(=O)N/N=C(\C)c1cc2ccccc2[nH]1`, which “MIC>98” value (Staphylococcus aureus [8]) is on record?
The value was >193 µg/mL.

What about the inhibition [3] of the same compound?
Its inhibition is 31.9%.

What about the inhibition [4] of the same compound?
The inhibition was 29%.

And the IC50 (Pyruvate kinase)?
Its IC50 is 182 nM.

What about the inhibition [5] of the same compound?
Its inhibition is 83.4%.

And the inhibition [9]?
Its inhibition is 27.2%.

What about the inhibition [6] of the same compound?
Its inhibition is 16.1%.

With `CC(=NNC(=O)c1cc2ccccc2cc1O)c1cc2cc(Br)ccc2n1C` (mixture of isomers) as the compound, how does the “MIC>98” value (Staphylococcus aureus [1]) read?
The value was >64 µg/mL.

And the IC50 (Pyruvate kinase)?
Its IC50 is 115 nM.

`C/C(=N\NC(=O)c1cc(Br)ccc1O)c1cc2cc(F)ccc2[nH]1` was tested. Which “MIC>98” value (Staphylococcus aureus [8]) did it give?
The value was >195 µg/mL.

What about the inhibition [3] of the same compound?
The inhibition was -1.6%.

What about the inhibition [4] of the same compound?
Its inhibition is -4.6%.

What about the IC50 (Pyruvate kinase) of the same compound?
The IC50 was 49 nM.

And the inhibition [5]?
Its inhibition is 97%.

What about the inhibition [9] of the same compound?
The inhibition was -0.5%.

What about the inhibition [6] of the same compound?
Its inhibition is 0.4%.

How did the inhibition [3] turn out when `CC/C(=N\NC(=O)c1cc2ccccc2cc1O)c1cc2cc(Br)ccc2[nH]1` was run?
Its inhibition is -3.4%.

What about the inhibition [4] of the same compound?
The inhibition was 5.6%.

And the “MIC>98” value (Staphylococcus aureus [1])?
Its value is 16 µg/mL (≈ 36.7 µM).

And the IC50 (Pyruvate kinase)?
The IC50 was 18 nM.

What about the inhibition [5] of the same compound?
The inhibition was 99.6%.

And the inhibition [9]?
Its inhibition is -0.2%.

And the inhibition [6]?
The inhibition was 3%.

For `CCC(=NNC(=O)c1cc2ccccc2cc1O)c1cc2cc(Br)ccc2n1C` (mixture of isomers), which inhibition [3] is on record?
The inhibition was -0.6%.

What about the inhibition [4] of the same compound?
The inhibition was 0%.

And the “MIC>98” value (Staphylococcus aureus [1])?
Its value is 1 µg/mL.

And the IC50 (Pyruvate kinase)?
The IC50 was 79 nM.

What about the inhibition [5] of the same compound?
The inhibition was 97.7%.

And the inhibition [9]?
Its inhibition is -5.6%.

And the inhibition [6]?
Its inhibition is -0.8%.

What does the source list for `C/C(=N\NC(=O)c1cc(Br)ccc1O)c1cc2c(F)c(F)c(F)cc2[nH]1`?
MIC>98 (Staphylococcus aureus [1]): >85 µg/mL; IC50 (Pyruvate kinase): 15 nM

For `C/C(=N\NC(=O)c1cc2ccccc2cc1O)c1cc2cc(Br)ccc2[nH]1`, which “MIC>98” value (Staphylococcus aureus [1]) is on record?
The value was >64 µg/mL.

What about the IC50 (Pyruvate kinase) of the same compound?
The IC50 was 26 nM.

How did the “MIC>98” value (Staphylococcus aureus [8]) turn out when `C/C(=N\NC(=O)c1cc(Br)ccc1O)c1cc2cc(-c3ccccc3)ccc2[nH]1` was run?
The value was >90 µg/mL.

What about the inhibition [7] of the same compound?
Its inhibition is 0%.

With `CC/C(=N\NC(=O)c1cc(Br)ccc1O)c1cc2ccccc2[nH]1` as the compound, how does the “MIC>98” value (Staphylococcus aureus [8]) read?
Its value is 9.7 µg/mL (≈ 25.1 µM).

What about the inhibition [3] of the same compound?
Its inhibition is 4.8%.

What about the inhibition [4] of the same compound?
Its inhibition is 6.6%.

And the IC50 (Pyruvate kinase)?
The IC50 was 126 nM.

And the inhibition [5]?
The inhibition was 99.2%.

What about the inhibition [9] of the same compound?
The inhibition was 3.6%.

What about the inhibition [6] of the same compound?
Its inhibition is -2.4%.
